Screening results deposited in PubChem by Broad Institute.
Only a selection was taken, and hits are over-represented in it overall.
T cruzi growth-1: blocks T. cruzi growth in NIH3T3 culture; hit rate 5.9% among 77,000; T. cruzi beta-gal in NIH3T3, GalScreen luminescence, 90 h; inhibition, % at 8.34 µM; AID 624255;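 active means mean inhibition above about 93%, with at least 55% of replicates each passing it, limit read from the data, passing the limit was not always enough; inconclusive means only one of those two conditions holds; inactive means neither condition holds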
IDH1 R132H inh: IDH1 R132H (human) inhibition; IDH1 R132H reductase, diaphorase/resazurin fluorescence, 60 min; inhibition, % at 10 µM; hit rate 0.18% among 70,000; AID 624101; in the data active means inhibition above about 34%; inconclusive means no clear call, values can overlap the other calls; inactive means below about 11%;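 further: 0% = DMSO and 100% = no enzyme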
Target sequence (O75874 whole entry R132H): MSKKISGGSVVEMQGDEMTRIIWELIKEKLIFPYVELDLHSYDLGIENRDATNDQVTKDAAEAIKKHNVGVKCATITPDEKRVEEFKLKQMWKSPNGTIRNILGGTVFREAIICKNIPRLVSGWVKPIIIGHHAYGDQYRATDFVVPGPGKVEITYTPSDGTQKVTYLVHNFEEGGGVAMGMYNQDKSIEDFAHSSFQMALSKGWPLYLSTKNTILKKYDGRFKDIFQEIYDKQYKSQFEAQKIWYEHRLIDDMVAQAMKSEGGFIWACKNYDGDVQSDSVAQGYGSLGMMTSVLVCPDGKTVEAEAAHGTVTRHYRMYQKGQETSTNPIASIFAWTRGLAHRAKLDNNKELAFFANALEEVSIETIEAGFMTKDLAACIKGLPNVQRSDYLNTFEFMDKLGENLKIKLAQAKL
GASC1 inh: KDM4C (human) demethylase inhibition | GST-KDM4C 2-372, H3K9me3 peptide, LANCE TR-FRET | inhibition, % at 12.5 µM | hit rate 0.15% among 96,000 | Q9H3R0;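 active means mean replicate inhibition above about 25%, with at least 55% of replicates also reaching it, limit read from the data, passing the limit was not always enough; inconclusive means only one of those two conditions met; inactive means neither condition met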
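Material: N-terminal GST-fused human GASC-1 (KDM4C) fragment, residues 2-372. Input: 10 nM enzyme. Incubation: enzyme reaction 30 min, then detection 60 min, both room temperature. Doses: one test concentration per compound. Read-out basis: inhibition from TR-FRET ratio decrease. Detection: LANCE TR-FRET, excitation 340 nm, emissions 618 and 671 nm.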
T cruzi growth-2: inhibitors of T. cruzi proliferation | shares compounds with T cruzi growth-1 | T. cruzi beta-gal in NIH3T3, GalScreen luminescence, 90 h | hit rate 72% among 5,600 | AID 651739 | inhibition, % at 8.35 µM;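 active means mean replicate inhibition above about 95% and at least 55% of replicates individually reaching it, limit read from the data; inconclusive means only one of the two criteria is met; inactive means neither criterion is met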
T cruzi growth-3: blocks T. cruzi growth in NIH3T3 host cells. AID 651740. shares compounds with T cruzi growth-1. hit rate 21% among 5,600. T. cruzi beta-gal in NIH3T3, GalScreen luminescence, 90 h. inhibition, % at 2.09 µM;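 active means mean inhibition above about 95%, with at least 55% of replicates also reaching it, limit read from the data; inconclusive means meets just one of the two conditions; inactive means meets neither condition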;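 further: plate controls were neutral control median for no effect and positive control median for full effect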
3T3 cytotox: kills mouse NIH/3T3 fibroblasts | shares compounds with T cruzi growth-1 | cytotoxicity (signal decrease), % at 8.35 µM | AID 651742 | NIH/3T3 viability, CellTiter-Glo ATP luminescence, 90 h | hit rate 14% among 5,600;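 active means mean signal decrease across replicates above about 35% based on untreated-well scatter, with enough replicates individually passing, limit read from the data; inconclusive means no rule stated though some were filed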;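 further: 0% = median of neutral control wells and 100% = median of positive control wells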
3T3 cytotox 2: kills mouse NIH/3T3 fibroblasts | NIH/3T3 viability, CellTiter-Glo ATP luminescence, 90 h | shares compounds with T cruzi growth-1 | AID 651744 | hit rate 56% among 5,600 | inhibition, % at 24.9 µM;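 active means mean loss of cell viability signal at or above a set limit, and enough replicates individually reaching it; inconclusive means meets only the mean limit or only the replicate share; inactive means meets neither condition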;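 further: 0% = median of neutral control wells and 100% = median of positive control wells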
* = called active by the depositor; ? = inconclusive; nt = no result given.

SMILES | T cruzi growth-1 | IDH1 R132H inh | GASC1 inh | others
CCCC(=O)Nc1ccc2c(c1)OC[C@@H](C)NC[C@H](C)[C@@H](OC)CN(C)C2=O | 8 | 0 | 2
COc1ccc2c3c([nH]c2c1)[C@H](CO)N(Cc1cc(F)ccc1F)CC31CN(C)C1 | nt | nt | 0
Cc1noc(C)c1NC(=O)N(C)C[C@@H]1Oc2ccc(NS(=O)(=O)c3cccs3)cc2CC(=O)N([C@@H](C)CO)C[C@H]1C | 10 | 0 | -1
COCc1cn(CC[C@@H]2CC[C@@H](NC(=O)Nc3ccc(OC)cc3)[C@H](CO)O2)nn1 | 3 | 0 | -1
C[C@@H]1CN([C@@H](C)CO)C(=O)c2c(c3ccccc3n2C)-c2ccccc2CO[C@H]1CN(C)S(=O)(=O)c1ccsc1 | ? | nt | -3 | T cruzi growth-2=108*;T cruzi growth-3=54;3T3 cytotox=6;3T3 cytotox 2=47*
COc1ccc(S(=O)(=O)N(C)C[C@@H]2Oc3ncc(C#Cc4ccc(OC)c(OC)c4)cc3C(=O)N([C@H](C)CO)C[C@@H]2C)cc1 | 111 | 2 | -9
CC(=O)N(C)C[C@@H]1Oc2cc(C#Cc3ccccc3F)ccc2S(=O)(=O)N([C@H](C)CO)C[C@@H]1C | 67 | 0 | 1
CCN(C[C@@H]1[C@@H](c2ccccc2)[C@@H](CO)N1C(C)=O)C(=O)NC1CCCC1 | 17 | nt | 1
COc1ccccc1S(=O)(=O)N[C@H]1CC[C@@H](CCNC(=O)C2CCCCC2)O[C@@H]1CO | 31 | 0 | 1
O=C(c1cccc(F)c1)N1CCCCN2[C@H](CO)[C@H](c3ccc(-c4ccccc4)cc3)[C@H]2C1 | 103* | nt | 0 | T cruzi growth-2=109*;T cruzi growth-3=22;3T3 cytotox=5;3T3 cytotox 2=88*
CN1c2ccc(-c3ccc(F)cc3)cc2[C@H]2[C@H](CCN2C(=O)Cc2ccccn2)[C@@H]1CO | ? | nt | 2 | T cruzi growth-2=110*;T cruzi growth-3=54;3T3 cytotox=-36;3T3 cytotox 2=-7
COCC(=O)N1CC[C@@H]2[C@H]1c1cc(C#Cc3ccc(F)cc3)ccc1N[C@@H]2CO | 63 | nt | 0
C[C@@H]1CCCCO[C@H](CN(C)C)[C@H](C)CN([C@H](C)CO)C(=O)c2cc(NC(=O)Nc3ccccc3)ccc2O1 | 13 | 3 | -1
CC=Cc1ccc2n(c1=O)C[C@H]1[C@H](CO)[C@@H](C(=O)NCCc3ccccc3)[C@@H]2N1C (mixture of isomers) | -23 | nt | -1
Cc1ccc(-c2ccc([C@@H]3[C@H]4CN(C(=O)Nc5cccc(F)c5)CCCCN4[C@H]3CO)cc2)cc1 | 99* | nt | -2 | T cruzi growth-2=100*;T cruzi growth-3=108*;3T3 cytotox=47*;3T3 cytotox 2=104*
C[C@H](CO)N1C[C@H](C)[C@@H](CN(C)S(=O)(=O)c2ccccc2F)Oc2cc(-c3ccncc3)ccc2S1(=O)=O | nt | 1 | 0
C[C@H]1CCCCO[C@H](CN(C)C(=O)Nc2ccc3c(c2)OCO3)[C@@H](C)CN([C@@H](C)CO)C(=O)c2cc(NC(=O)C3CCCCC3)ccc2O1 | 56 | -1 | -3
O=C(Cc1ccccn1)N1CC(=O)N2[C@H](CO)[C@@H](c3ccc(C#CC4CC4)cc3)[C@@H]2C1 | nt | nt | 1
CCCC#Cc1ccc2c(c1)O[C@H](CN(C)Cc1cncnc1)[C@H](C)CN([C@@H](C)CO)S2(=O)=O | 40 | -2 | 3
CC(C)C#Cc1ccc2c(c1)O[C@@H](CN(C)Cc1ccccc1)[C@H](C)CN([C@H](C)CO)S2(=O)=O | 93 | 0 | 1
N#Cc1cccc(-c2ccc([C@H]3[C@@H](CO)N4CCCCN(C(=O)Nc5cccc(F)c5)C[C@@H]34)cc2)c1 | 123* | nt | -1 | T cruzi growth-2=105*;T cruzi growth-3=89;3T3 cytotox=4;3T3 cytotox 2=-2
C/C=C/c1ccc([C@@H]2[C@@H](CO)N(c3nc(CC)cs3)[C@H]2C#N)cc1 | 81 | nt | -1
CC(=O)N(C)C[C@@H]1Oc2cc(C#C[C@H](C)O)ccc2S(=O)(=O)N([C@H](C)CO)C[C@H]1C | 21 | nt | 1
